Source: ChEMBL document CHEMBL2434875, “Novel nonsecosteroidal VDR agonists with phenyl-pyrrolyl pentane skeleton” (Eur J Med Chem, 2013)
Active and inactive are the calls of the source. The rule behind the calls is not given here.

How the values were obtained:
[1] = target: T1, Vitamin D3 receptor (Homo sapiens) (UniProt P11473); experiment: Agonist activity at VDR in human HL60 cells assessed as induction of cell differentiation at >50 uM after 96 hrs by NBT reduction assay; assay type: cell-based; conditions: HL-60
T1 sequence (whole entry): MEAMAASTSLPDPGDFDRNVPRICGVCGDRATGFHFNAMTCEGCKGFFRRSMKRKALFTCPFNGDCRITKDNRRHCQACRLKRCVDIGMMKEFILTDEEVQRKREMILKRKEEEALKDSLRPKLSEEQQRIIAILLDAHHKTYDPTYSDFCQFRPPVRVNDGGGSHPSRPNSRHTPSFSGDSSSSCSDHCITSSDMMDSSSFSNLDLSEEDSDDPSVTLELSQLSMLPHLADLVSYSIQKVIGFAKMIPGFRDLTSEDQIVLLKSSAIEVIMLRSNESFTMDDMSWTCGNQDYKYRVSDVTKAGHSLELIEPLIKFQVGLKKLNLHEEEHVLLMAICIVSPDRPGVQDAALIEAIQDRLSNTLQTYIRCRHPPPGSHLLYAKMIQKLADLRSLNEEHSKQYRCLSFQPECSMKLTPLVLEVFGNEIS

HaCaT [2] = experiment: Cytotoxicity against human HaCaT cells at >50 uM after 48 hrs by MTT assay; assay type: functional, cell-based
Summary of the method: (§1)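 HaCaT or MCF-7 cells grown 48 h at 37 °C, 5% CO₂, no medium change. MTT (5 mg/mL) with DMEM added, 4 h. Medium replaced by DMSO to dissolve formazan, A570 read. IC50 from log-linear dose regression. Compounds above 85% efficacy rescreened for the final IC50. Triplicate experiments.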

MCF7 [3] = experiment: Cytotoxicity against human MCF7 cells after 48 hrs by MTT assay; assay type: functional, cell-based; conditions: MCF7, 48 h; summary of the method: as §1
MCF7 [4] = experiment: Cytotoxicity against human MCF7 cells at >50 uM after 48 hrs by MTT assay; assay type: functional, cell-based; summary of the method: as §1
HaCaT [5] = experiment: Cytotoxicity against human HaCaT cells after 48 hrs by MTT assay; assay type: functional, cell-based; summary of the method: as §1
Mus musculus [6] = experiment: In vivo calcemic activity in ICR mouse assessed as serum calcium level at 5 ug/kg, sc administered for 7 days (reference value: 8.76 mg/dL); assay type: ADME, organism-based; conditions: 0.005 mg/kg, 168 h
Mus musculus [7] = experiment: In vivo calcemic activity in ICR mouse assessed as serum calcium level at 30 mg/kg, sc administered for 7 days (reference value: 8.76 mg/dL); assay type: ADME, organism-based; design: dose 30 mg/kg, route subcutaneous; conditions: 168 h
Mus musculus [8] = experiment: In vivo calcemic activity in ICR mouse assessed as serum calcium level at 0.5 mg/kg, sc administered for 7 days (reference value: 8.76 mg/dL); assay type: ADME, organism-based; design: dose 0.5 mg/kg, route subcutaneous; conditions: 168 h
Mus musculus [9] = experiment: In vivo calcemic activity in ICR mouse assessed as serum calcium level at 10 mg/kg, sc administered for 7 days (reference value: 8.76 mg/dL); assay type: ADME, organism-based; design: dose 10 mg/kg, route subcutaneous; conditions: 168 h

CCn1c(C(=O)N[C@@H](CC(=O)O)C(=O)O)ccc1C(CC)(CC)c1ccc(OCC(=O)C(C)(C)C)c(C)c1
Activity [1]: inactive

CCC(CC)(c1ccc(OCC(=O)C(C)(C)C)c(C)c1)c1ccc(C(=O)N[C@@H](CC(=O)O)C(=O)O)n1C
growth inhibition (GI) (HaCaT [2]): inactive | IC50 (MCF7 [3]): 160 nM

CCn1c(C(=O)N[C@@H](C)C(=O)O)ccc1C(CC)(CC)c1ccc(OCC(O)C(C)(C)C)c(C)c1 (stereo partly specified)
growth inhibition (GI) (HaCaT [2]): inactive | IC50 (MCF7 [3]): 180 nM

CCC(CC)(c1ccc(OCC(O)C(C)(C)C)c(C)c1)c1ccc(C(=O)NCCCO)n1C (stereo unspecified)
growth inhibition (GI) (HaCaT [2]): inactive | IC50 (MCF7 [3]): 16400 nM

CCC(CC)(c1ccc(OCC(=O)C(C)(C)C)c(C)c1)c1ccc(C(=O)N[C@@H](C)C(=O)OC)n1C
Activity [1]: inactive

CCn1c(C(=O)NCCC(=O)OC)ccc1C(CC)(CC)c1ccc(OCC(=O)C(C)(C)C)c(C)c1
Activity [1]: inactive

CCC(CC)(c1ccc(OCC(=O)C(C)(C)C)c(C)c1)c1ccc(C(=O)NCCC(=O)O)n1C
Activity [1]: inactive

CCn1c(C(=O)N[C@@H](C)C(=O)O)ccc1C(CC)(CC)c1ccc(OCC(=O)C(C)(C)C)c(C)c1
Activity [1]: inactive

CCn1c(C(=O)N[C@@H](CC(=O)OC)C(=O)OC)ccc1C(CC)(CC)c1ccc(OCC(=O)C(C)(C)C)c(C)c1
Activity [1]: inactive

CCn1c(C(=O)NCCCO)ccc1C(CC)(CC)c1ccc(OCC(O)C(C)(C)C)c(C)c1 (stereo unspecified)
Activity [1]: inactive

CCC(CC)(c1ccc(OCC(=O)C(C)(C)C)c(C)c1)c1ccc(C(=O)N[C@@H](CC(=O)OC)C(=O)OC)n1C
Activity [1]: inactive

CCC(CC)(c1ccc(OCC(O)C(C)(C)C)c(C)c1)c1ccc(C(=O)NCCO)n1C (stereo unspecified)
Activity [1]: inactive

CCC(CC)(c1ccc(OCC(=O)C(C)(C)C)c(C)c1)c1ccc(C(=O)NCC(=O)O)n1C
Activity [1]: inactive

CCC(CC)(c1ccc(OCC(O)C(C)(C)C)c(C)c1)c1ccc(C(=O)NCCC(=O)O)n1C (stereo unspecified)
growth inhibition (GI) (MCF7 [4]): inactive | growth inhibition (GI) (HaCaT [2]): inactive

CCn1c(C(=O)NCCC(=O)O)ccc1C(CC)(CC)c1ccc(OCC(O)C(C)(C)C)c(C)c1 (stereo unspecified)
growth inhibition (GI) (MCF7 [4]): inactive | growth inhibition (GI) (HaCaT [2]): inactive

CCn1c(C(=O)N[C@@H](C)C(=O)OC)ccc1C(CC)(CC)c1ccc(OCC(=O)C(C)(C)C)c(C)c1
Activity [1]: inactive

CCC(CC)(c1ccc(OCC(O)C(C)(C)C)c(C)c1)c1ccc(C(=O)N[C@@H](C)CO)n1C (stereo partly specified)
growth inhibition (GI) (MCF7 [4]): inactive | IC50 (HaCaT [5]): 15700 nM

CCn1c(C(=O)N[C@@H](CC(=O)O)C(=O)O)ccc1C(CC)(CC)c1ccc(OCC(O)C(C)(C)C)c(C)c1 (stereo partly specified)
Activity [1]: inactive

CCC(CC)(c1ccc(OCC(O)C(C)(C)C)c(C)c1)c1ccc(C(=O)NCC(=O)O)n1C (stereo unspecified)
growth inhibition (GI) (MCF7 [4]): inactive | IC50 (HaCaT [5]): 9810 nM

CCC(CC)(c1ccc(OCC(=O)C(C)(C)C)c(C)c1)c1ccc(C(=O)NCCC(=O)OC)n1C
growth inhibition (GI) (MCF7 [4]): inactive | IC50 (HaCaT [5]): 28900 nM

CCn1c(C(=O)NCCO)ccc1C(CC)(CC)c1ccc(OCC(O)C(C)(C)C)c(C)c1 (stereo unspecified)
IC50 (MCF7 [3]): 1810 nM | IC50 (HaCaT [5]): 2080 nM

CCC(CC)(c1ccc(OCC(=O)C(C)(C)C)c(C)c1)c1ccc(C(=O)N[C@@H](C)C(=O)O)n1C
growth inhibition (GI) (MCF7 [4]): inactive | growth inhibition (GI) (HaCaT [2]): inactive

CCn1c(C(=O)NCC(=O)O)ccc1C(CC)(CC)c1ccc(OCC(=O)C(C)(C)C)c(C)c1
Activity [1]: inactive

CCC(CC)(c1ccc(OCC(O)C(C)(C)C)c(C)c1)c1ccc(C(=O)N[C@@H](C)C(=O)O)n1C (stereo partly specified)
Activity [1]: inactive

CCn1c(C(=O)NCC(=O)OC)ccc1C(CC)(CC)c1ccc(OCC(=O)C(C)(C)C)c(C)c1
growth inhibition (GI) (MCF7 [4]): inactive | growth inhibition (GI) (HaCaT [2]): inactive

CCn1c(C(=O)NCC(=O)O)ccc1C(CC)(CC)c1ccc(OCC(O)C(C)(C)C)c(C)c1 (stereo unspecified)
Activity [1]: inactive

CCC(CC)(c1ccc(OCC(O)C(C)(C)C)c(C)c1)c1ccc(C(=O)N[C@@H](CC(=O)O)C(=O)O)n1C (stereo partly specified)
Activity [1]: inactive

CCn1c(C(=O)N[C@H](CO)CCO)ccc1C(CC)(CC)c1ccc(OCC(O)C(C)(C)C)c(C)c1 (stereo partly specified)
IC50 (MCF7 [3]): 300 nM | IC50 (HaCaT [5]): 1250 nM

C=C1/C(=C\C=C2/CCC[C@]3(C)[C@@H]([C@H](C)CC[C@@H](O)C(C)C)CC[C@@H]23)C[C@@H](O)C[C@@H]1O [TACALCITOL]
Activity (Mus musculus [6]): 12.14 mg/dL | IC50 (MCF7 [3]): 57 nM | IC50 (HaCaT [5]): 2070 nM

CCn1c(C(=O)NCCC(=O)O)ccc1C(CC)(CC)c1ccc(OCC(=O)C(C)(C)C)c(C)c1
Activity [1]: inactive

CCn1c(C(=O)N[C@@H](C)CO)ccc1C(CC)(CC)c1ccc(OCC(O)C(C)(C)C)c(C)c1 (stereo partly specified)
Activity (Mus musculus [7]): 9.08 mg/dL | Activity (Mus musculus [8]): 8.09 mg/dL | Activity (Mus musculus [9]): 8.3 mg/dL | IC50 (MCF7 [3]): 307 nM | IC50 (HaCaT [5]): 2060 nM

CCC(CC)(c1ccc(OCC(=O)C(C)(C)C)c(C)c1)c1ccc(C(=O)NCC(=O)OC)n1C
growth inhibition (GI) (MCF7 [4]): inactive | growth inhibition (GI) (HaCaT [2]): inactive

CCC(CC)(c1ccc(OCC(O)C(C)(C)C)c(C)c1)c1ccc(C(=O)N[C@H](CO)CCO)n1C (stereo partly specified)
Activity (Mus musculus [7]): 8.94 mg/dL | Activity (Mus musculus [8]): 8.91 mg/dL | Activity (Mus musculus [9]): 9.29 mg/dL | IC50 (MCF7 [3]): 7.83 nM | IC50 (HaCaT [5]): 190 nM
